# Published values collected from several papers.
# Lines come from different studies, so protocols differ.
# Target: Tyrosine-protein kinase BTK (BTK, Homo sapiens, UniProt Q06187)
Structure (SMILES),test,conditions,quantity,value
COc1ncccc1-c1cnn2ccc(N3CCN(C(=O)OC(C)C)CC3)nc12,"binding, competition with immobilised ligand",1 µM,remaining binding,68%
Cc1nn(C)cc1-c1nc2c(N3CCN(Cc4ccc(Cl)cc4)CC3)c(Cl)cnc2[nH]1,"binding, competition with immobilised ligand",1 µM,remaining binding,100%
CC(C)(C)c1cc(C=C(C#N)C#N)cc(Br)c1O,"enzyme activity, inhibitor",0.5 µM,remaining activity,101%
C#Cc1n[nH]c2c(-c3cn(C(C)c4ccccn4)c(=O)[nH]c3=O)cc(F)cc12 (centres unmarked),"enzyme activity, inhibitor",1 µM,inhibition,1.7%
Cn1cncc1[C@@](O)(COc1ccc(C#N)cc1-c1ccc(OC(F)(F)F)cc1)c1ccc(C#N)cc1,"cell-free assay, competition with immobilised ligand",1 µM,remaining binding,82%
O=c1[nH]c2ccccc2n1C1CCN(Cc2ccc(-c3[nH]c4cc5ncnc5cc4nc3-c3ccccc3)cc2)CC1,cell-free assay,0.5 µM,remaining signal,98.4%
N#CC1(c2ccccn2)CCN(Cc2cc(C(=O)O)c(=O)n3ccccc23)CC1,"cell-free assay, competition with immobilised ligand",1 µM,remaining binding,100%
Nc1ncc(-c2nc(N3CCOCC3)nc(N3CCOCC3)n2)c(C(F)F)n1,"binding, competition with immobilised ligand",10 µM,remaining binding,26%
